# Assay results from ChEMBL document CHEMBL3046492, “Synthesis, insecticidal, and acaricidal activities of novel 2-aryl-pyrrole derivatives containing ester groups” (2008).
# Key:
# Format in all cases: functional
# [1] = tested on: Mythimna separata; experiment: Insecticidal activity against fourth-instar larval stage of Mythimna separata (Oriental armyworm) in compound pretreated corn leaves assessed as mortality at 5 mg/kg at 25 +/-1 degC measured after 2 days
# [2] = tested on: Mythimna separata; experiment: Insecticidal activity against fourth-instar larval stage of Mythimna separata (Oriental armyworm) in compound pretreated corn leaves assessed as mortality at 10 mg/kg at 25 +/-1 degC measured after 2 days
# [3] = tested on: Culex pipiens pallens; experiment: Insecticidal activity against fourth-instar larval stage of Culex pipiens pallens (mosquito) assessed as mortality at 0.25 mg/kg at 25 +/-1 degC after 2 days; settings: 48 h
# How it was run: (§1)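 Test solutions were prepared by adding 1 mL of each concentrated dilution to 99 mL water. Bioassays were run at 25 ± 1 °C on laboratory-reared insects.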
# [4] = tested on: Culex pipiens pallens; experiment: Insecticidal activity against fourth-instar larval stage of Culex pipiens pallens (mosquito) assessed as mortality at 0.50 mg/kg at 25 +/-1 degC after 2 days; settings: 48 h; how it was run: as §1
# [5] = tested on: Mythimna separata; experiment: Insecticidal activity against fourth-instar larval stage of Mythimna separata (Oriental armyworm) in compound pretreated corn leaves assessed as mortality at 20 mg/kg at 25 +/-1 degC measured after 2 days
# [6] = tested on: Tetranychus cinnabarinus; experiment: Acaricidal activity against adult Tetranychus cinnabarinus (carmine spider mite) in sieva bean plants assessed as mortality at 200 mg/kg treated for 3 secs measured after 2 days; settings: 48 h
# [7] = tested on: Culex pipiens pallens; experiment: Insecticidal activity against fourth-instar larval stage of Culex pipiens pallens (mosquito) assessed as mortality at 0.10 mg/kg at 25 +/-1 degC after 2 days; settings: 48 h; how it was run: as §1
# [8] = tested on: Tetranychus cinnabarinus; experiment: Acaricidal activity against adult Tetranychus cinnabarinus (carmine spider mite) in sieva bean plants assessed as mortality at 100 mg/kg treated for 3 secs measured after 2 days; settings: 48 h
# [9] = tested on: Tetranychus cinnabarinus; experiment: Acaricidal activity against adult Tetranychus cinnabarinus (carmine spider mite) in sieva bean plants assessed as mortality at 50 mg/kg treated for 3 secs measured after 2 days; settings: 48 h
Structure (SMILES),mortality at 5 mg/kg [1],mortality at 10 mg/kg [2],mortality at 0.25 mg/kg [3],mortality at 0.5 mg/kg [4],mortality at 20 mg/kg [5],mortality at 200 mg/kg [6],mortality at 0.1 mg/kg [7],mortality at 100 mg/kg [8],mortality at 50 mg/kg [9]
CC(=O)OCn1c(-c2ccc(Cl)cc2)c(C#N)c(Br)c1C(F)(F)F,0%,90%,100%,100%,100%,0%,100%,–,–
CC(C)C(=O)OCn1c(-c2ccc(Cl)cc2)c(C#N)c(Br)c1C(F)(F)F,0%,100%,–,–,100%,100%,–,100%,100%
N#Cc1c(Br)c(C(F)(F)F)n(COC(=O)c2ccccc2N)c1-c1ccc(Cl)cc1,0%,0%,100%,100%,10%,0%,100%,–,–
N#Cc1c(Br)c(C(F)(F)F)n(COC(=O)c2ccc(N)cc2)c1-c1ccc(Cl)cc1,0%,0%,10%,100%,40%,0%,10%,–,–
COc1ccc(C(=O)OCn2c(-c3ccc(Cl)cc3)c(C#N)c(Br)c2C(F)(F)F)cc1,0%,90%,30%,70%,100%,0%,20%,–,–
N#Cc1c(Br)c(C(F)(F)F)n(COC(=O)c2ccccc2[N+](=O)[O-])c1-c1ccc(Cl)cc1,20%,100%,20%,100%,100%,0%,10%,–,–
N#Cc1c(Br)c(C(F)(F)F)n(COC(=O)c2cc([N+](=O)[O-])cc([N+](=O)[O-])c2)c1-c1ccc(Cl)cc1,0%,0%,100%,100%,100%,0%,100%,–,–
CC(Oc1cccc([N+](=O)[O-])c1)C(=O)OCn1c(-c2ccc(Cl)cc2)c(C#N)c(Br)c1C(F)(F)F (stereo not drawn),0%,85%,100%,100%,100%,0%,90%,–,–
Cc1cccc(OC(C)C(=O)OCn2c(-c3ccc(Cl)cc3)c(C#N)c(Br)c2C(F)(F)F)c1 (stereo not drawn),0%,40%,100%,100%,100%,100%,100%,98%,96%
CC(Oc1ccc(C(C)(C)C)cc1)C(=O)OCn1c(-c2ccc(Cl)cc2)c(C#N)c(Br)c1C(F)(F)F (stereo not drawn),0%,30%,100%,100%,80%,100%,100%,96%,94%
N#Cc1c(Br)c(C(F)(F)F)n(COC(=O)C(=O)c2ccccc2)c1-c1ccc(Cl)cc1,0%,60%,–,–,100%,100%,–,88%,79%
CCOC(=O)OCn1c(-c2ccc(Cl)cc2)c(C#N)c(Br)c1C(F)(F)F,0%,90%,100%,100%,100%,100%,100%,89%,84%
